# Arbovirus inh: antivirals against arbovirus infection, primary screen, cell-based, full library, 10K replicate subset; arbovirus infection cell-based antiviral screen; inhibition, % at 10 µM; 200,000 tested, 0.37% active; in the data active = inhibition above about 30%
# CHOP inh: inhibitors of CHOP promoter induction, primary screen, cell-based, unfolded protein response, luciferase reporter. CHO-K1 CHOP-promoter luciferase, tunicamycin-induced, 15-18 h. inhibition, % at 10 µM. 220,000 tested, 3.8% active;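 active = compounds that reduced the stress-induced luciferase reporter signal by more than about 70% of percent inhibition, limit read from the data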;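 also: 0% = tunicamycin plus vehicle and 100% = wells without tunicamycin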
# Wee1 stabilizer: Wee1 degradation inhibitors, primary screen, cell-based, HeLa, Wee1K328M-luciferase, luminescence | Wee1-like protein kinase (Homo sapiens), P30291 | HeLa Luc-Wee1K328M stability; 100% = proteasome inhibitor MG132 effect | reporter increase, % at 5 µM | 220,000 tested, 1.2% active | AID 1321, 2008;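 active = activation above the mean of all tested compounds plus 3 SD, set per screening run, cut at about 8.8% in these data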;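 also: cells exposed to compound for 20 h before luminescence read; 0% = DMSO alone and 100% = MG132 at 30 µM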
# Target sequence (P30291 whole entry K328M): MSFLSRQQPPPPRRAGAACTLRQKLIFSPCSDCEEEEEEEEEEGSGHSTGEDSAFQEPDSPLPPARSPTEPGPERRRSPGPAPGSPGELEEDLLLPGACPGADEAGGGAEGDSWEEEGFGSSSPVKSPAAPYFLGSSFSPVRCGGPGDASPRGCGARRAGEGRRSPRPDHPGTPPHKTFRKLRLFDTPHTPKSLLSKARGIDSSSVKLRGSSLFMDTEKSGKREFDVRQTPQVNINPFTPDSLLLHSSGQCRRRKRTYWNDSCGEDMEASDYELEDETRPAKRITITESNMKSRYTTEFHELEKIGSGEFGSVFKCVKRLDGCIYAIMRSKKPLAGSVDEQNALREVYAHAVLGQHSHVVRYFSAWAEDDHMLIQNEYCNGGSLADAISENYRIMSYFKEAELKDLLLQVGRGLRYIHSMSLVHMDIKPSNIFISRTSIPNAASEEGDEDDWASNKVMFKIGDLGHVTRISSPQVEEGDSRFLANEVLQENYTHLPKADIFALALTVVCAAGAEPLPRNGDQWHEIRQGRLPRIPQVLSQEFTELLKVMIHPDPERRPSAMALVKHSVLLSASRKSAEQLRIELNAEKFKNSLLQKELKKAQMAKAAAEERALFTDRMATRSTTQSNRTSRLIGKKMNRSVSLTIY
# Rad51 HR inh: human RAD51 strand exchange inhibitors, primary screen, biochemical, fluorescence; inhibition, % at 10 µM; DNA repair protein RAD51 homolog 1 (Homo sapiens), Q06609; hRad51 DNA strand exchange, fluorescence dequenching; 200,000 tested, 0.085% active;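 active = inhibition above 40% at the single screening dose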;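 also: 0% = DMSO control wells and 100% = blanks with heterologous ssDNA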
#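 Test system – preformed human Rad51 ssDNA filaments · Reagent – Donor/quencher-labelled 47-bp dsDNA substrate · Incubation – 37 °C 15-min filament assembly, 30-min compound preincubation, 15-min exchange · Signal – FRET fluorescence dequenching, excitation 485 nm, emission 520 nm · Read-out – percent inhibition from fluorescence, normalised to plate control and blank means · Benchmarks – plate control and blank wells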
# L major viab: Leishmania major promastigote growth inhibition, primary screen. 200,000 tested, 9% active. inhibition, % at 10 µM. Leishmania major promastigotes, resazurin fluorescence viability;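 also: promastigotes grown with compound for 44 hours at 28 °C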
# PKD1 kinase inh: inhibitors of human PKD1 kinase, biochemical, fluorescence polarization | Serine/threonine-protein kinase D1 (Homo sapiens), Q15139 | PKD1 kinase fluorescence polarization assay | inhibition, % (concentration not given with the values) | 200,000 tested, 0.056% active | AID 797, 2007
# Starred values were filed as active, the others as inactive; / = no result given. This is a sample that favours compounds with a hit; in the whole collection about 12% have one here. Rule as the data show it, unless noted: active = inhibition above about 50%; inactive = the rest.
SMILES,Arbovirus inh,CHOP inh,Wee1 stabilizer,Rad51 HR inh,L major viab,PKD1 kinase inh
CCOC(=O)N1CCN(C(=O)CSCC(=O)N=c2sc3ccccc3n2C)CC1,7,36,-2,105*,-5,-4
CCN=C1SC(C(=O)Nc2ccc(OC)cc2)CC(=O)N1CC (configuration not stated),8,30,1,/,0,0
FC(F)(F)c1cccc(Cn2c3[n+](c4ccc(C(F)(F)F)cc42)CCCCC3)c1,25,4,-2,6,-5,3
C=CCn1c(NCc2cc(C)ccc2O)nc2ccccc21,29,8,-2,-9,38,-5
Cc1nc(-c2nnc(SCC(=O)Nc3cc(Cl)cc(Cl)c3)n2C)cs1,/,11,-1,/,/,/
CCc1ccc2oc(-c3cc(N)ccc3O)nc2c1,-27,78*,9.5*,3,-4,-5
O=C(c1cc(-c2ccncc2)nc2ccc(Cl)cc12)N1CCN(Cc2ccc3c(c2)OCO3)CC1,-23,42,-2,4,81*,-3
N#CC1=C(N)N(c2ccccc2)C2=C(C(=O)CCC2)C1c1ccsc1 (configuration not stated),15,-19,3,-3,55*,-10
CCN1CCN(C(c2cccs2)C(C)NS(=O)(=O)c2ccccc2)CC1 (configuration not stated),14,14,11*,8,-12,-1
CC1(C)CC(=O)C2=C(C1)Nc1cc3c(cc1C2c1ccc(F)cc1)OCO3 (configuration not stated),1,25,-1,-1,100*,-9
C=CCn1c(SCc2ccc(C(=O)Nc3ccccc3)cc2)nnc1-c1ccccc1,-4,10,2,-3,-6,-2
Cc1nnc(NC(=O)c2ccc(S(=O)(=O)N3CCc4ccccc4C3)cc2)o1,-3,15,1,/,-6,-2
O=c1oc2ccccc2c(O)c1/C=N/c1ncccn1,/,/,/,5,/,/
CC1=NNC(=O)C1C(c1ccccc1)C1C(=O)NN=C1C (configuration not stated),-8,12,-1,-1,13,-4
CCOC(=O)N1CCC(N2CCN(C3CCCC3)C(CCO)C2)CC1 (configuration not stated),6,8,3,/,-3,-4
O=C(NC1CCN(Cc2ccccc2)CC1)c1ccc2c(c1)[nH]c(=O)n2Cc1ccc(F)cc1,-28,25,-3,7,35,-2
CCCCNCC#CCOc1cc(C)ccc1C(C)C,-1,59,2,5,95*,-10
COc1ccc(N(CC(=O)Nc2ccc(S(=O)(=O)N3CCCC3)cc2)S(C)(=O)=O)cc1OC,-1,17,1,0,-2,3
Fc1ccc2nc(Nc3nc4cc5c(cc4s3)OCO5)sc2c1,-5,-30,4,-30,-4,6
CCOc1ccc(-n2cc(C(=O)Nc3cccc(OC)c3)c3cc(OC)c(OC)cc3c2=O)cc1,-3,45,-1,-2,66*,-5
COc1ccc(NC(=S)NC2CCCCC2)c(OC)c1,13,-5,0,-7,6,11
Cc1ccccc1OCC(=O)Nc1ccccc1N1CCCCC1,2,89*,-1,-2,31,-10
CCCCN(CC)CCCNC(=O)c1cc2cc3ccc(OC)cc3nc2o1,-7,/,-1,/,96*,-10
Cc1nnc(N/N=C/c2cc([N+](=O)[O-])c(N3CCC(C)CC3)cc2N2CCC(C)CC2)n1N,-32,44,1,-2,100*,-5
O=C(NCC1(c2ccccc2)CCCC1)c1ccccc1Br,17,12,-1,3,55*,-9
SMILES,Arbovirus inh,CHOP inh,Wee1 stabilizer,Rad51 HR inh,L major viab,PKD1 kinase inh
COC(=O)c1ccc(OC(C)C(=O)c2ccc(C)cc2)cc1 (configuration not stated),-1,29,-4,2,-10,-9
COc1ccc(C)cc1NC(=O)Nc1cccc(C)c1,-2,27,-2,/,17,-2
O=C(NCc1ccco1)C1CC(c2ccc(C(F)(F)F)cc2)=NO1 (configuration not stated),/,/,/,-7,/,/
O=C1CC(c2ccccc2)CC(O)=C1C=NCCN1CCNCC1 (configuration not stated),5,95*,-3,4,-1,-5
Cc1ccc(CNC(=O)C2CCN(S(=O)(=O)c3c(C)noc3/C=C/c3ccco3)CC2)cc1,-1,43,-1,2,93*,-10
CC(C)=CCCC(C)CN1CCC(N2CCC(C(=O)N3CCOCC3)CC2)CC1 (configuration not stated),-21,-12,2,-52,96*,0
Cc1noc(C)c1COc1cccc(C(=O)Nc2ccc3c(c2)OCO3)c1,-17,21,1,8,8,-3
CN1C(=O)/C(=N\OC(=O)c2cccc3ccccc23)c2ccccc21,7,95*,5,3,-6,22
Cc1nc(C2CCC3C4CCC5=CC(=O)CC[C@]5(C)C4CC[C@]23C)cs1 (some centres not stated),/,76*,-4,12,/,/
NC(=O)N1CCN(C(=O)c2ccco2)CC1,-1,-26,1,-2,-4,-5
CCn1c(CNc2nc3ccccc3n2C(C)C)nc2ccccc21,11,32,0,-1,100*,0
NC(N)=N/N=C/c1ccc2cccc(OCc3ccccc3)c2n1,/,2,1,7,/,/
COC(=O)C1=C(N)Oc2cc(C)n(CCc3ccccc3)c(=O)c2C1c1cccnc1 (configuration not stated),-1,32,-3,4,98*,4
Cc1cccc(N(C)S(=O)(=O)c2cccc3nsnc23)c1,-1,94*,-1,4,-2,2
CC(=O)n1cc(N(C(=O)CCl)c2ccc([N+](=O)[O-])cc2)c2ccccc21,/,106*,1,14,/,/
O=C(CNc1cc(S(=O)(=O)N2CCCC2)ccc1OCC(F)(F)F)Nc1ccc(SC(F)F)cc1,-7,56,2,/,1,-8
Nc1ncnc2nc(SCCOc3ccc(Cl)cc3)[nH]c12,-1,30,-2,-4,55*,-3
Cc1ccc(-c2noc(CCCc3ccccc3)n2)cc1,-1,24,0,0,-3,-10
Cc1ccc(C)c2nc3sc(C(=O)O)cc3cc12,4,-16,0,3,1,7
Cc1ccc(S(=O)(=O)N[C@H](C(=O)Oc2ccc3c(C(F)(F)F)cc(=O)oc3c2)c2ccccc2)cc1,9,75*,1,-23,-3,7

# Screening data: PubChem BioAssay, several laboratories
